In ChEMBL document CHEMBL1141876, “Quinols as novel therapeutic agents. 2.(1) 4-(1-Arylsulfonylindol-2-yl)-4-hydroxycyclohexa-2,5-dien-1-ones and related agents as potent and selective antitumor agents” (2005) one finds CC50 and GI50 data, which are given here for 14 compounds.

Molecules are shown by their SMILES.

Common to all, as to assay type: functional
For experiment [1], the system named is HCT-116. The experiment is described as follows: Mean in vitro LC50 value against human HCT116 cell line was determined. Conditions: read-out: LC50 (the source's name). An outline of the steps:
(§1)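 NCI 60-cell-line screen. Cells seeded at densities suited to each line's growth and left drug-free for 24 h. Agents then added at five 10-fold dilutions, top concentration 100 μM, for 48 h. Cellular protein measured by sulforhodamine B colorimetry. LC50 read from these curves; for line 1 it is averaged across the 60 lines.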

Experiment [2] has as its system LOX IMVI. Kind of experiment: Mean in vitro LC50 value against human LOX IMVI cell line was determined. The note with it: read-out: LC50 (the source's name). An outline of the steps:
as §1

Experiment [3] has as its system Panel NCI-60 (60 carcinoma cell lines). The experiment is described as follows: Mean in vitro GI50 value against 60 human cancer cell line was determined.
For experiment [4] the test system is unchanged. The experiment is described as follows: Mean in vitro LC50 value against 60 human cancer cell line was determined. The note with it: read-out: LC50 (the source's name). In outline:
as §1

For experiment [5], the system named is UACC-62. The experiment is described as follows: Mean in vitro LC50 value against human UACC-62 cell line was determined. The note with it: read-out: LC50 (the source's name). In outline: as §1
Experiment [6] deals with RXF 393. Kind of experiment: Mean in vitro LC50 value against human RXF 393 cell line was determined. Conditions: read-out: LC50 (the source's name). In outline: as §1
The test system of experiment [7] is ACHN. The experiment is described as follows: Mean in vitro LC50 value against human ACHN cell line was determined. Conditions: read-out: LC50 (the source's name). In outline:
as §1

Experiment [8] concerns UO-31. Kind of experiment: Mean in vitro LC50 value against human UO-31 cell line was determined. The note with it: read-out: LC50 (the source's name). In outline: as §1
Experiment [9] has as its system U-251. Kind of experiment: Mean in vitro LC50 value against human U251 cell line was determined. Conditions: read-out: LC50 (the source's name). An outline of the steps: as §1
For experiment [10], the system named is CAKI-1. The experiment is described as follows: Mean in vitro LC50 value against human CAKI-1 cell line was determined. The note with it: read-out: LC50 (the source's name). An outline of the steps: as §1

For the compound `O=C1C=CC(O)(c2cc3cc(F)ccc3n2S(=O)(=O)c2ccccc2)C=C1`, the CC50 stood at 50 nM in [1], 63 nM in [2] and 3230 nM in [4]. For the same compound, the GI50 in experiment [3] came out at 66 nM.

For the compound `O=C1C=CC(O)(c2nc3ccccc3[nH]2)C=C1`, the CC50 was found to be 1860 nM in experiment [1], 1410 nM in experiment [5] and 13200 nM in [4]. The GI50 in experiment [3] amounted to 870 nM.

As to `O=C1C=CC(O)(c2cc3ccccc3n2S(=O)(=O)c2ccccc2)c2ccccc21` (stereo not given), the CC50 in experiment [1] worked out at 790 nM; in [2] it was 780 nM; in experiment [4] it was 7760 nM. For the same compound, the 50% growth inhibitory concentration (GI50) in experiment [3] came out at 450 nM.

`Cc1ccc(S(=O)(=O)n2c(C3(O)C=CC(=O)C=C3)cc3ccccc32)cc1`: the results for the CC50 in experiment [1], in [2] and in experiment [4] were 48 nM, 230 nM and 7240 nM, respectively. This compound registered a concentration for 50% growth inhibition (GI50) in experiment [3] of 110 nM.

Regarding `Cc1ccc(S(=O)(=O)n2c(C3(O)C=CC(=O)c4ccccc43)cc3ccccc32)cc1` (stereo not given), the CC50 was 450 nM in [1], 720 nM in experiment [2] and 5620 nM in [4]. For the same compound, in experiment [3], growth was halved (GI50) at 390 nM.

On to `CC(C)c1cc(C(C)C)c(S(=O)(=O)n2c(C3(O)C=CC(=O)C=C3)cc3ccccc32)c(C(C)C)c1`, for which the results for the CC50 in experiment [1], in experiment [6] and in experiment [4] were 550 nM, 780 nM and 11200 nM, respectively. Besides, in experiment [3], halving of growth (GI50) required 430 nM.

Regarding `COc1ccc2c(c1)cc(C1(O)C=CC(=O)C=C1)n2S(=O)(=O)c1ccccc1`, the CC50 in experiment [2] amounted to 470 nM; in experiment [7], 450 nM; in [4], 6170 nM. The compound also registered a GI50 in experiment [3] of 130 nM.

Turning to `COc1ccc(S(=O)(=O)n2c(C3(O)C=CC(=O)C=C3)cc3ccccc32)cc1`, the CC50 stood at 110 nM in experiment [1], 380 nM in experiment [2] and 6310 nM in experiment [4]. This compound also gave a GI50 in experiment [3] of 160 nM.

As for `O=C1C=CC(O)(c2cc3ccccc3n2S(=O)(=O)c2ccc(F)cc2)C=C1`, the figures for the CC50 in experiment [1], in [8] and in experiment [4] were 360 nM, 630 nM and 7760 nM, respectively. The 50% growth inhibitory concentration (GI50) in [3] came to 230 nM.

On to `O=C1C=CC(O)(c2cc3ccc(F)cc3n2S(=O)(=O)c2ccccc2)C=C1`, for which the CC50 in experiment [1] was less than 10 nM; in [7] it was 20 nM; in experiment [4], 2240 nM. In experiment [3], it took 16 nM to inhibit growth by half (GI50).

As for `O=C1C=CC(O)(c2cc3ccccc3n2S(=O)(=O)c2ccc3ccccc3c2)C=C1`, the CC50 in [1] is 370 nM; in experiment [9], 510 nM; in experiment [4], 5620 nM. The compound also showed a GI50 in experiment [3] of 190 nM.

Consider `O=C1C=CC(O)(c2nc3ccccc3s2)C=C1`, for which the CC50 in experiment [1] is 430 nM; in experiment [6], 580 nM; in experiment [4] it was 3390 nM. This compound also displayed a GI50 in experiment [3] of 230 nM.

In the case of `O=C1C=CC(O)(c2cc3ccccc3n2S(=O)(=O)c2ccccc2)C=C1`, the concentration for 50% growth inhibition (GI50) in [3] amounted to 39 nM. The figures for the CC50 in experiment [4] and in experiment [10] were 2950 nM and 53 nM, respectively.

Regarding `O=C1C=CC(O)(c2cc3ccccc3[nH]2)C=C1`, the CC50 in [1] was determined as 5130 nM; in experiment [6], 3390 nM; in experiment [4], 24000 nM. This compound also registered a GI50 in experiment [3] of 1380 nM.
